From PubChem
An excerpt weighted towards active compounds, which were near 2.2% of everything screened.
SUMO1 PPI mod: SUMO1-SIM interaction modulation | P63165 | SUMO1 binding to a labelled peptide, TR-FRET, 1 h | AID 602429 | 0.33% of 360,000 active | inhibition, % at 20 µM; in the data active means inhibition above about 37%
Target sequence (P63165 whole entry, looked up): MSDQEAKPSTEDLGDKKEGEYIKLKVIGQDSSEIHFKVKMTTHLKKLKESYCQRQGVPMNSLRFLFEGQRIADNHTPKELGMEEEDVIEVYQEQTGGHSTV
STEP inh: inhibitors of human striatal-enriched phosphatase STEP. recombinant STEP, OMFP fluorogenic substrate, fluorescence. AID 588621. 0.25% of 360,000 active. inhibition, % at 20 µM. P54829;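 active means inhibition at 20 µM, scaled per plate between control wells, above about 37%, limit read from the data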;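 further: 0% = DMSO with enzyme and substrate and 100% = substrate only without enzyme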
Target sequence (P54829 whole entry, looked up): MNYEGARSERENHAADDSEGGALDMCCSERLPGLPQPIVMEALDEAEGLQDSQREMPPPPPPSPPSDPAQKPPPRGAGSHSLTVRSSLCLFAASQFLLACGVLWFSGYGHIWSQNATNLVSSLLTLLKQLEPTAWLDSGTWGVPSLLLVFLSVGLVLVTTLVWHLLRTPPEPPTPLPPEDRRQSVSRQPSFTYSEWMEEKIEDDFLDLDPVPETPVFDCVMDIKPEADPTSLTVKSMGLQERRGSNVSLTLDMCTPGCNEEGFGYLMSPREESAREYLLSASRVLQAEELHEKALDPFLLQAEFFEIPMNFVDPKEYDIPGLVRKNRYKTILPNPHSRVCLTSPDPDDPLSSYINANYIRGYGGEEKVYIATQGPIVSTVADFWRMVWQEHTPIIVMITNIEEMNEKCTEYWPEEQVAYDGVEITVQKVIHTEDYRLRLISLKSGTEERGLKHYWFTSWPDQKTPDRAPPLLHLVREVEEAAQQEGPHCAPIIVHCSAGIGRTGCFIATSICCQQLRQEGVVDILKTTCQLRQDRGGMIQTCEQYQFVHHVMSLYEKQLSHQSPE
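Also added – OMFP at 25 µM · Test system – STEP tyrosine phosphatase · Technique – FITC-channel fluorescence of OMFP product · Schedule – 20 min at room temperature, dark · Evaluation – control-normalized % inhibition with plate pattern correction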
LMPTP block: blocks human LMPTP phosphatase | inhibition, % at 20 µM | AID 651560 | recombinant LMPTP-A, OMFP fluorogenic substrate, fluorescence intensity | 0.22% of 360,000 active;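 active means compounds that cut the enzyme signal by at least half of the control window in the single-dose screen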;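 further: plate controls were DMSO wells with enzyme plus substrate for no effect and substrate without enzyme for full effect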
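Material: LMPTP-A; amount: 0.625 nM enzyme; doses: single 20 µM dose; times: reaction 50 min, room temperature, dark; technique: fluorescence intensity of OMFP turnover product; benchmarks: no-enzyme and uninhibited controls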
Scp1 inh: blocks human Scp-1 phosphatase activity; inhibition, % at 20 µM; Q9GZU7; Recombinant Scp1, phosphopeptide, malachite green phosphate absorbance; 0.88% of 340,000 active; AID 493091;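 active means inhibition above about 50% at 20 µM, limit read from the data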;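 further: plate controls were DMSO wells with enzyme for no effect and wells lacking enzyme for full effect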
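Assay system: SCP-1 catalytic fragment, aa 76-261 | Buffer or medium: Tris acetate buffer pH 5.5 with MgCl2 and Tween-20 | Compound: One concentration, 20 µM, with 1.0% DMSO | Also added: Phospho 17-mer peptide substrate | Signal: Absorbance at 630 nm | Incubation: 45 min enzyme reaction at room temperature | Measure: % inhibition of SCP-1 phosphate liberation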
GRK2 inh: blocks RNA aptamer binding to human GRK2 | inhibition of aptamer binding, % at 10 µM | P25098 | bead flow cytometry, FAM-aptamer displacement from GRK2 | 0.59% of 330,000 active;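 active means inhibition of aptamer binding above 40%, roughly 3 SD of noise, on plates passing a quality check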;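 further: median bead fluorescence of bound FAM aptamer so fluorescent compounds give negative values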
DNMT1 block: DNMT1 (human) enzyme inhibition; P26358; inhibition (reported as % activation of signal), % at 10 µM; 0.83% of 360,000 active; DNMT1 molecular beacon, Hinp1I cleavage, fluorescence; in the data active means inhibition above about 50%
Scp1 confirm: confirmation of human Scp-1 phosphatase inhibitors | shares compounds with Scp1 inh | recombinant SCP-1 catalytic domain, phosphate release, malachite green absorbance | inhibition, % at 20 µM | 61% of 2,500 active | AID 540281;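 further: plate controls were DMSO with enzyme for no effect and buffer wells lacking enzyme for full effect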
Scp-1 MG ctr: colorimetric interference in Scp-1 counter-screen; shares compounds with Scp1 inh; Colorimetric interference counterscreen, malachite green absorbance 630 nm; apparent inhibition (interference), % at 20 µM; 2,500 tested, under 10 active;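 further: compounds added after enzyme reaction finished so only phosphate colour detection is probed; plate controls were DMSO wells with completed Scp-1 reaction for no effect and substrate wells lacking enzyme for full effect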
Scp-1 Tm shift: Scp-1 (human) binding by thermal shift | shares compounds with Scp1 inh | AID 540329 | Recombinant SCP1, Sypro Orange thermal shift Tm | thermal shift relative to vanadate control, % at 40 µM | 25% of 1,500 active;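 active means substances whose mean melting-temperature shift, as a percentage of the reference inhibitor's shift, reaches about 5.3%, limit read from the data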;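 further: 0% = Tm of DMSO wells and 100% = Tm with sodium orthovanadate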
* hit, by the source's call.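 How the source made its calls, unless noted: active means inhibition of at least 30% at 20 µM; inactive means the rest.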

Screening COCCCNC(=O)c1ccc(OC)c(OC2CCN(C(C)C)CC2)c1 returned SUMO1 PPI mod 4.2, STEP inh -6.7, LMPTP block -1.7, Scp1 inh -1.9, GRK2 inh 4.0 and DNMT1 block 2.1.
`CC/C(=C\C(=O)c1cccnc1)Nc1ccc(C)c(C)c1` gave SUMO1 PPI mod -3.2, STEP inh 0.5, LMPTP block -2.2, Scp1 inh 52.6*, GRK2 inh 0.0, DNMT1 block 0.0, Scp1 confirm -18.1 and Scp-1 MG ctr -15.3.
For CCOc1ccc(/C=C2\SC(=S)N(CCC(=O)Nc3ccccc3C(=O)O)C2=O)cc1 the results were SUMO1 PPI mod 8.1, STEP inh 3.3, LMPTP block 2.9, Scp1 inh 64.5*, GRK2 inh 1.0, DNMT1 block 1.4, Scp1 confirm 44.4*, Scp-1 MG ctr -18.0 and Scp-1 Tm shift 18.5*.
Screening CCCn1c2c(c(=N)c3c1CCC3)CCCC2 returned SUMO1 PPI mod 2.5, STEP inh -5.7, LMPTP block 1.3, Scp1 inh 73.9*, GRK2 inh 2.0, DNMT1 block 10.3, Scp1 confirm 6.1 and Scp-1 MG ctr -8.7.
CCCOCC(O)CCc1n[nH]c(=S)n1-c1ccccc1 (stereo not drawn) was read as SUMO1 PPI mod -2.3, STEP inh -1.1, LMPTP block 0.8, Scp1 inh 60.2*, GRK2 inh 0.0, DNMT1 block 7.9, Scp1 confirm -7.4 and Scp-1 MG ctr -5.7.
Screening COc1ccccc1-c1nn2c(-c3ccco3)nnc2s1 returned SUMO1 PPI mod 6.6, STEP inh -0.3, LMPTP block 6.6, Scp1 inh 51.4*, GRK2 inh 0.0, DNMT1 block 17.1, Scp1 confirm 59.9*, Scp-1 MG ctr -3.8 and Scp-1 Tm shift -6.8.
Screening COC(=O)c1cc2ccc(OC)c(OC)c2c(=O)s1 returned SUMO1 PPI mod -24.1, STEP inh -2.1, LMPTP block -1.0, Scp1 inh 1.1, GRK2 inh 0.0 and DNMT1 block 4.5.
Cc1ccccc1NC(=O)C(=O)NNC(=O)COc1ccc2ccccc2c1 was read as SUMO1 PPI mod 7.4, STEP inh 23.4, LMPTP block 4.4, Scp1 inh 51.6*, GRK2 inh 1.0, DNMT1 block 5.2, Scp1 confirm 69.2*, Scp-1 MG ctr -4.0 and Scp-1 Tm shift -15.9.
Cc1ccc(CNC(=O)Cn2ccc(NC(=O)OCc3ccccc3)nc2=O)o1 was read as SUMO1 PPI mod 5.8, STEP inh -1.9, LMPTP block -2.6, Scp1 inh -8.2, GRK2 inh 3.0, DNMT1 block -1.5, Scp1 confirm -4.7 and Scp-1 MG ctr -11.5.
`CC(C)c1ccc(NC(=O)CN(C)C2=NS(=O)(=O)c3ccccc32)cc1` gave SUMO1 PPI mod 4.1, STEP inh -2.8, LMPTP block 0.0 and DNMT1 block 0.6.
COc1ccccc1NC(=O)/C(=C\c1cccnc1)NC(=O)c1ccc(C)cc1 was read as SUMO1 PPI mod -4.6, STEP inh -0.5, LMPTP block -0.6, Scp1 inh -4.4, GRK2 inh 1.0 and DNMT1 block -1.5.
Cc1cc(/C=C2/C(=O)N(C)C(=S)N2C)c(C)n1C1CC1 was read as SUMO1 PPI mod -6.9, STEP inh -5.5, LMPTP block -0.1, Scp1 inh -3.9, GRK2 inh 1.0 and DNMT1 block -14.8.
For Cc1nn(CCCC(=O)NCc2ccc(F)cc2)c(C)c1[N+](=O)[O-] the results were SUMO1 PPI mod -2.4, STEP inh -2.6, LMPTP block -2.6, Scp1 inh -7.4, GRK2 inh 0.0 and DNMT1 block 1.6.
For CCn1c2ccccc2c2cc(CN3CCN(S(=O)(=O)CC)CC3)ccc21 the results were GRK2 inh 5.0.
C#CCn1c(=NC(=O)c2ccc(Br)s2)sc2cc(NC(C)=O)ccc21 was read as SUMO1 PPI mod 0.0, STEP inh 18.8, LMPTP block 5.6, Scp1 inh 54.0*, GRK2 inh 0.0, DNMT1 block 34.1, Scp1 confirm 70.4*, Scp-1 MG ctr -6.5 and Scp-1 Tm shift 2.1.
`Cc1cc(=O)oc2cc(NC(=S)NNC(=O)c3c(Cl)cnn3C)ccc12` gave SUMO1 PPI mod 16.6, STEP inh 12.6, LMPTP block 3.1, Scp1 inh 70.5*, GRK2 inh 1.0, DNMT1 block -7.3, Scp1 confirm 67.3*, Scp-1 MG ctr -6.5 and Scp-1 Tm shift -0.9.
Screening Cc1ccc(C)c(N2CCN(C(=O)c3ccc(CSc4nc5ccncc5[nH]4)cc3)CC2)c1 returned SUMO1 PPI mod -1.8, STEP inh -0.2, LMPTP block 27.9, Scp1 inh 56.2*, GRK2 inh 3.0, DNMT1 block -3.6, Scp1 confirm -15.7 and Scp-1 MG ctr -4.0.
O=C1N2CCCCC1(Sc1ccccc1)CCC2 (stereo not drawn) was read as SUMO1 PPI mod 1.0 and LMPTP block 0.8.
`O=C(C[n+]1ccc(C(=O)c2ccccc2)cc1)Nc1ccccc1OC(F)F` gave SUMO1 PPI mod -46.5, STEP inh -0.8, LMPTP block -1.6, Scp1 inh 83.0*, GRK2 inh 28.0, DNMT1 block -2.5, Scp1 confirm -3.5 and Scp-1 MG ctr -0.2.
Screening CC(Nc1cc(N2CCN(C(=O)C(C)(C)C)CC2)ccc1[N+](=O)[O-])c1ccccc1 (stereo not drawn) returned SUMO1 PPI mod -19.0, STEP inh 2.8, LMPTP block 5.7, Scp1 inh 52.8*, GRK2 inh 8.0, DNMT1 block -4.5, Scp1 confirm -20.6 and Scp-1 MG ctr -24.3.
COc1cccc(NC(=S)NC(=O)/C=C/c2ccco2)c1 was read as SUMO1 PPI mod 16.4, STEP inh 0.1, LMPTP block 11.8, Scp1 inh -5.2, GRK2 inh 3.0 and DNMT1 block 31.9.
Screening CC(C)C[C@@H](CN1CCC[C@H]1CN1C(=O)C(=O)NC[C@@H]1Cc1ccccc1)N1C[C@H](Cc2ccccc2)N(CC2CCCCCC2)C(=O)C1=O returned SUMO1 PPI mod 5.7 and LMPTP block 7.2.
CSc1ccc(Cn2c(C)c(C(=O)NCc3cccs3)sc2=O)cc1 was read as SUMO1 PPI mod 4.1, STEP inh 3.0, LMPTP block 1.2 and DNMT1 block 0.3.
